Calls of active or inactive are those of the source. The rule behind the calls is not given here.

From ChEMBL document CHEMBL3091455, “Dimethylaminopyridine derivatives of lupane triterpenoids cause mitochondrial disruption and induce the permeability transition” (Bioorg Med Chem, 2013) come the findings set out here.

For data set [1], the species on record is Rattus norvegicus. The data set can be described thus: Effect on calcium-induced mitochondrial swelling in Wistar-Han rat liver mitochondria assessed as mitochondrial transmembrane electric potential after 2 mins. Type of data set: functional. The method, boiled down:
(§1)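 TPP⁺ electrode, 30 °C, 1 mg rat liver mitochondria in 1 ml 200 mM sucrose, 10 mM Tris-MOPS pH 7.2, 10 µM EGTA, 1 mM KH₂PO₄, 3 µM rotenone, 3 µM TPP⁺. Compound incubated with mitochondria 2 min (legend), then 5 mM succinate. Calcium 30–60 nmol pulses, depending on preparation. Controls: 1 µM cyclosporin A pre-incubated; FCCP.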

A further data set relates to MCF7. As to the kind of experiment: Induction of mitochondrial depolarization in human estrogen-sensitive MCF7 cells at 1 ug/ml after 48 hrs by MitoTracker Red staining. Type of data set: functional, cell-based. The method, boiled down:
(§2)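 Cells grown in DMEM with 10% FBS at 37 °C, 5% CO₂, seeded on coverslips, attached 24 h. Then 1 µg/ml compound for 48 h. MitoTracker Red CMXRos 7.3 nM added for the final 30 min. Cells fixed in cold methanol at −20 °C overnight and imaged by epifluorescence with a 63× objective. Three independent experiments.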

Data set [2] is filed under the species Rattus norvegicus. As to the kind of experiment: Increase of calcium-induced mitochondrial permeability transition in Wistar-Han rat liver mitochondria assessed as mitochondrial transmembrane electric potential after 2 mins. Format: functional. In outline:
as §1

For data set [3], the species on record is Rattus norvegicus. As to the kind of experiment: Effect on electron transport protein complex 2 in Wistar-Han rat liver mitochondria using succinate as substrate assessed as mitochondrial transmembrane electric potential at 3 ug/mg relative to control.
In another data set the test system is BJ. The data set can be described thus: Induction of mitochondrial depolarization in human BJ cells at 1 ug/ml after 48 hrs by MitoTracker Red staining. Format: cell-based. The method, boiled down: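 BJ normal human fibroblasts grown as monolayers in DMEM with 10% FBS, 37 °C, 5% CO2. Seeded on glass coverslips, attached 24 h, then exposed to compound (1 µg/ml) for 48 h. MitoTracker Red CMXRos (7.3 nM) added 30 min before end at 37 °C in dark. Methanol-fixed at -20 °C overnight, imaged by epifluorescence (63× objective). Three independent experiments.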

Data set [4] is filed under the species Rattus norvegicus. As to the kind of experiment: Effect on electron transport protein complex 2 in Wistar-Han rat liver mitochondria using succinate as substrate assessed as phosphorylative lag phase at 6 ug/mg relative to control. In outline:
(§3)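 Membrane potential recorded by TPP⁺ electrode, 1 mg rat liver mitochondria, 30 °C, pH 7.2 sucrose/KCl medium with 3 μM TPP⁺. Compound (3 or 6 µg/mg protein) given 1 min before glutamate/malate (5/2.5 mM) or succinate (5 mM) + 3 µM rotenone. Lag phase follows the ADP pulse (125 nmol/mg protein).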

The species entered for data set [5] is Rattus norvegicus. The data set can be described thus: Effect on electron transport protein complex 1 in Wistar-Han rat liver mitochondria using glutamate/malate as substrate assessed as ADP-induced depolarization at 3 ug/mg relative to control.
The species entered for data set [6] is Rattus norvegicus. The data set can be described thus: Effect on electron transport protein complex 2 in Wistar-Han rat liver mitochondria using succinate as substrate assessed as ADP-induced depolarization at 3 ug/mg relative to control.
For data set [7], the species on record is Rattus norvegicus. The data set can be described thus: Effect on electron transport protein complex 1 in Wistar-Han rat liver mitochondria using glutamate/malate as substrate assessed as ADP-induced depolarization at 6 ug/mg relative to control.
For data set [8], the species on record is Rattus norvegicus. As to the kind of experiment: Effect on electron transport protein complex 1 in Wistar-Han rat liver mitochondria using glutamate/malate as substrate assessed as phosphorylative lag phase at 3 ug/mg relative to control. The method, boiled down:
as §3

Data set [9] is filed under the species Rattus norvegicus. The data set can be described thus: Inhibition of electron transport protein complex 1/2 in Wistar-Han rat liver mitochondria using glutamate/malate and succinate as substrate assessed as decrease of respiratory control ratio at 6 ug/mg. The method, boiled down: (§4)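 Compound (3 or 6 µg/mg protein) preincubated 1 min, then 10 mM glutamate/5 mM malate or 5 mM succinate + 3 µM rotenone. ADP 187.5 nmol/mg protein; oligomycin 1 µg; FCCP 1 µM. RCR = state 3/state 4; ADP/O per Chance and Williams. Expressed as % control, means ± SEM, three preparations.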

The species entered for data set [10] is Rattus norvegicus. As to the kind of experiment: Inhibition of electron transport protein complex 1/2 in Wistar-Han rat liver mitochondria using glutamate/malate and succinate as substrate assessed as increase of state 3 and 4 mitochondrial oxygen consumption at 3 to 6 ug/mg. The method, boiled down:
as §4

The species entered for data set [11] is Rattus norvegicus. As to the kind of experiment: Effect on electron transport protein complex 2 in Wistar-Han rat liver mitochondria using succinate as substrate assessed as mitochondrial transmembrane electric potential at 6 ug/mg relative to control.
The species entered for data set [12] is Rattus norvegicus. As to the kind of experiment: Effect on electron transport protein complex 1 in Wistar-Han rat liver mitochondria using glutamate/malate as substrate assessed as phosphorylative lag phase at 6 ug/mg relative to control. In outline: as §3
For data set [13], the species on record is Rattus norvegicus. The data set can be described thus: Effect on electron transport protein complex 2 in Wistar-Han rat liver mitochondria using succinate as substrate assessed as ADP-induced depolarization at 6 ug/mg relative to control.
A further data set deals with Hs-578T. The data set can be described thus: Induction of mitochondrial depolarization in human estrogen-insensitive Hs578T cells at 1 ug/ml after 48 hrs by MitoTracker Red staining. Format: functional, cell-based. In outline:
as §2

The species entered for data set [14] is Rattus norvegicus. As to the kind of experiment: Effect on electron transport protein complex 1 in Wistar-Han rat liver mitochondria using glutamate/malate as substrate assessed as mitochondrial transmembrane electric potential at 6 ug/mg relative to control.
Data set [15] is filed under the species Rattus norvegicus. As to the kind of experiment: Effect on electron transport protein complex 1 in Wistar-Han rat liver mitochondria using glutamate/malate as substrate assessed as mitochondrial transmembrane electric potential at 3 ug/mg relative to control.
Data set [16] is filed under the species Rattus norvegicus. As to the kind of experiment: Effect on electron transport protein complex 2 in Wistar-Han rat liver mitochondria using succinate as substrate assessed as phosphorylative lag phase at 3 ug/mg relative to control. The method, boiled down:
as §3

The species named for data set [17] is Rattus norvegicus. As to the kind of experiment: Inhibition of electron transport protein complex 1/2 in Wistar-Han rat liver mitochondria using glutamate/malate and succinate as substrate assessed as decrease of FCCP-induced respiration at 3 to 6 ug/mg. The method, boiled down: as §4
Data set [18] is filed under the species Rattus norvegicus. The data set can be described thus: Inhibition of electron transport protein complex 1/2 in Wistar-Han rat liver mitochondria using glutamate/malate and succinate as substrate assessed as increase of passive flux of protons through mitochondrial inner membrane at 3 to 6 ug/mg.
The species named for data set [19] is Rattus norvegicus. The data set can be described thus: Inhibition of electron transport protein complex 1/2 in Wistar-Han rat liver mitochondria using glutamate/malate and succinate as substrate assessed as decrease of ADP/O ratio at 3 to 6 ug/mg. The method, boiled down: as §4

`C=C(C[n+]1ccc(N(C)C)cc1)[C@@H]1CC[C@]2(COC(=O)C[n+]3ccc(N(C)C)cc3)CC[C@]3(C)[C@H](CC[C@@H]4[C@@]5(C)CC[C@H](OC(=O)C[n+]6ccc(N(C)C)cc6)C(C)(C)[C@@H]5CC[C@]43C)[C@@H]12.[Br-].[Br-].[Br-]`: the outcome in the data set listed under Rattus norvegicus [1] was inactive. Moreover, the outcome with MCF7, in the data set listed under Rattus norvegicus [2] and in the data set on Hs-578T was Active. Also, the Activity in the data set filed under Rattus norvegicus [3] was 232 mV; in the data set with BJ, “Toxic”; in the data set listed under Rattus norvegicus [4] it was 45.5%; in the data set listed under Rattus norvegicus [5], 18.5%; in the data set listed under Rattus norvegicus [6], 30.3%; in the data set filed under Rattus norvegicus [7], 14.6%. Further, the Activity in the data set listed under Rattus norvegicus [8] was determined as 42.8%; in the data set filed under Rattus norvegicus [11] it was 228 mV; in the data set listed under Rattus norvegicus [12], 46.5%; in the data set filed under Rattus norvegicus [13], 27.8%; in the data set filed under Rattus norvegicus [14], 226 mV; in the data set filed under Rattus norvegicus [15], 225 mV. Further, the Activity in the data set filed under Rattus norvegicus [16] came out at 36%. Further, the inhibition entry in the data set filed under Rattus norvegicus [9] is “Active”. The inhibition result in the data set filed under Rattus norvegicus [10] was “inactive”.
Take `C=C(C)[C@@H]1CC[C@]2(CO)CC[C@]3(C)[C@H](CC[C@@H]4[C@@]5(C)CC[C@H](OC(=O)C[n+]6ccc(N(C)C)cc6)C(C)(C)[C@@H]5CC[C@]43C)[C@@H]12.[Cl-]`: the result in the data set filed under Rattus norvegicus [1] was inactive. Also, the result in the data set with MCF7, in the data set listed under Rattus norvegicus [2] and in the data set with Hs-578T was Active. Further, the Activity in the data set listed under Rattus norvegicus [3] is 232 mV; in the data set with BJ, “Toxic”; in the data set filed under Rattus norvegicus [4], 53%; in the data set filed under Rattus norvegicus [5], 26.5%; in the data set filed under Rattus norvegicus [6] it was 36.2%; in the data set listed under Rattus norvegicus [7] it was 23.5%. Further, the Activity stood at 27.8% in the data set filed under Rattus norvegicus [8]; 228 mV in the data set listed under Rattus norvegicus [11]; 45% in the data set listed under Rattus norvegicus [12]; 29.9% in the data set listed under Rattus norvegicus [13]; 222 mV in the data set listed under Rattus norvegicus [14]; 222 mV in the data set filed under Rattus norvegicus [15]. Also, the Activity in the data set filed under Rattus norvegicus [16] stood at 38%. For the same compound, the inhibition entry in the data set filed under Rattus norvegicus [10] is “inactive”.
As to `C=C(C)[C@@H]1CC[C@]2(COC(=O)C[n+]3ccc(N(C)C)cc3)CC[C@]3(C)[C@H](CC[C@@H]4[C@@]5(C)CC[C@H](OC(=O)C[n+]6ccc(N(C)C)cc6)C(C)(C)[C@@H]5CC[C@]43C)[C@@H]12.[Br-].[Br-]`, the outcome in the data set filed under Rattus norvegicus [1] was inactive. Further, the result in the data set with MCF7, in the data set filed under Rattus norvegicus [2] and in the data set with Hs-578T was Active. For the same compound, the Activity in the data set filed under Rattus norvegicus [3] was 232 mV; in the data set with BJ, “Toxic”; in the data set filed under Rattus norvegicus [4], 40%; in the data set listed under Rattus norvegicus [5], 23.4%; in the data set listed under Rattus norvegicus [6] it was 30.6%; in the data set listed under Rattus norvegicus [7], 20.3%. In addition, the Activity in the data set filed under Rattus norvegicus [8] was 36.8%; in the data set listed under Rattus norvegicus [11], 229 mV; in the data set filed under Rattus norvegicus [12], 46%; in the data set filed under Rattus norvegicus [13] it was 27.7%; in the data set listed under Rattus norvegicus [14], 225 mV; in the data set listed under Rattus norvegicus [15], 225 mV. The Activity in the data set filed under Rattus norvegicus [16] was 38.3%. In addition, the inhibition entry in the data set listed under Rattus norvegicus [17] and in the data set listed under Rattus norvegicus [18] was “Active” in each case.
For the compound `C=C(C[n+]1ccc(N(C)C)cc1)[C@@H]1CC[C@]2(C(=O)O)CC[C@]3(C)[C@H](CC[C@@H]4[C@@]5(C)CC[C@H](O)C(C)(C)[C@@H]5CC[C@]43C)[C@@H]12.[Br-]`, the outcome in the data set with MCF7 and with Hs-578T was inactive. Besides, the Activity is 228 mV in the data set filed under Rattus norvegicus [3]; “Non-toxic” with BJ; 57% in the data set filed under Rattus norvegicus [4]; 19.5% in the data set filed under Rattus norvegicus [5]; 22.4% in the data set listed under Rattus norvegicus [6]; 13.5% in the data set listed under Rattus norvegicus [7]. The Activity was determined as 51% in the data set filed under Rattus norvegicus [8]; 228 mV in the data set filed under Rattus norvegicus [11]; 63.3% in the data set listed under Rattus norvegicus [12]; 13.8% in the data set filed under Rattus norvegicus [13]; 229 mV in the data set filed under Rattus norvegicus [14]; 229 mV in the data set listed under Rattus norvegicus [15]. The Activity in the data set listed under Rattus norvegicus [16] turned out to be 40.3%. For the same compound, in the data set filed under Rattus norvegicus [9], the inhibition result was “Active”. In the data set listed under Rattus norvegicus [10], the inhibition result was “inactive”.
For the compound `C=C(C)[C@@H]1CC[C@]2(COC(=O)C[n+]3ccc(N(C)C)cc3)CC[C@]3(C)[C@H](CC[C@@H]4[C@@]5(C)CC[C@H](O)C(C)(C)[C@@H]5CC[C@]43C)[C@@H]12`, in the data set filed under Rattus norvegicus [1], the outcome was inactive. The outcome in the data set filed under Rattus norvegicus [2] was Active. The Activity in the data set listed under Rattus norvegicus [3] amounted to 226 mV; in the data set listed under Rattus norvegicus [4], 42%; in the data set filed under Rattus norvegicus [5] it was 22.5%; in the data set listed under Rattus norvegicus [6], 28.5%; in the data set filed under Rattus norvegicus [7], 22.6%; in the data set listed under Rattus norvegicus [8] it was 28.8%. Also, the Activity came out at 224 mV in the data set listed under Rattus norvegicus [11]; 31% in the data set listed under Rattus norvegicus [12]; 27.8% in the data set listed under Rattus norvegicus [13]; 225 mV in the data set listed under Rattus norvegicus [14]; 225 mV in the data set filed under Rattus norvegicus [15]; 39% in the data set listed under Rattus norvegicus [16]. Also, the inhibition result in the data set filed under Rattus norvegicus [19] and in the data set filed under Rattus norvegicus [10] was “Active” each time.
